Test results taken from publication PMC6039199 (Clinical and Translational Science, 2018).
Values joined by “and” are separate entries in the source; they are usually repeats but may differ in a detail not shown here. Equal entries are not always repeated. “Also recorded” adds a separate entry of the source. Where two headings read alike, the source gives them in different places. Marks after values point to notes of the source that are not given here.

Tests used:
[1] = format: in vivo, human; conditions: for AUCinf(dn), adjusted least squares geometric mean: N = 8, mixed-effects model; for t1/2 / half-life: arithmetic mean ± SD
Outline: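 In period 1, after an overnight fast of at least 8 h, subjects received 15 mg oral unlabeled drug. A 100 μg 14C i.v. microdose (~400 nCi) was infused over ~5 min, ending 1 h post oral dose. Plasma 14C drug was measured by HPLC-AMS and unlabeled drug by HPLC-MS/MS (LLOQ 0.5 ng/mL). Noncompartmental AUClast used linear-log trapezoids and AUCinf = AUClast + Clast*/kel, normalized to the actual dose. F = ratio of adjusted geometric means, from a mixed-effects model on ln AUCinf with 90% CI.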

[2] = format: in vivo, human; conditions: for 14C_Total(dn) (14C_Total in dpm/radioactivity dose in dpm), geometric mean: N = 6; for 14C-Total urinary excretion: mean (%CV)
Outline: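 Period 1 was the i.v. 14C microdose. In period 2, after at least 11 days washout and a fast of at least 8 h, subjects took 15 mg oral unlabeled drug (three 5-mg tablets), then a 100 μg oral 14C solution (~400 nCi) with ~240 mL water. Urine 0–96 h was assayed for 14C by AMS, summed as concentration × volume, then normalized to the administered dpm. That dose came from LSC of the solution and syringe weight. Fa = oral/i.v. geometric mean ratio, plus a mixed-effects model using all data.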

[3] = dose range of 0.5–300 mg, fasting state; cited from earlier work
[4] = rats; cited from earlier work
[5] = dogs; cited from earlier work
[6] = ref data on file; cited from earlier work
Caco‐2 cells = conditions: cited from earlier work
[7] = Safety and tolerability assessments in the microtracer study; format: in vivo, human; conditions: for Adverse events: N = 8
Outline: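 Eight healthy adult men, fasted at least 8 h overnight, received the test compound orally plus an i.v. 14C microtracer (period 1), then oral unlabeled drug plus oral 14C microtracer (period 2). Monitoring covered adverse events, vital signs, ECGs and laboratory tests from screening through the study. A telephone follow-up for adverse events was made 14 ± 3 days after the last dose.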

[8] = cited from earlier work
[9] = 100 μg i.v. 14C, geometric mean (geometric %CV)
[10] = 15 mg oral unlabeled, dose-normalized to 1 mg, geometric mean (geometric %CV)

Question: For ^14C‐ertugliflozin, which “AUCinf(dn), adjusted least squares geometric mean” value ([1]; 100 μg i.v. 14C (Reference)) is on record?
Answer: 88.96 ng·h/mL/mg

Question: What about the AUCinf ([1]; 100 μg i.v. 14C microdose, period 1, N = 8, geometric mean (geometric %CV)) of the same compound?
Answer: 8.477 (15) ng·h/mL

Question: And the “Time quantifiable in plasma postdose” value ([1]; 100 μg i.v. 14C microdose, HPLC-AMS, LLOQ 20.4 pg/mL)?
Answer: ~24 h

Question: And the Tmax ([1]; 100 μg i.v. 14C, 5-min infusion, relative to infusion start, median (range))?
Answer: 0.083 (0.083–0.100) h

Question: And the t1/2 ([1]; 100 μg i.v. 14C)?
Answer: 8.098 ± 2.248 h

Question: What about the “Cmax(dn)” value ([1]; 100 μg i.v. 14C, dose-normalized to 1 mg, geometric mean (geometric %CV)) of the same compound?
Answer: 89.34 ^b (32) ng/mL/mg

Question: And the AUClast [1, 9]?
Answer: 7.859 (14) ng·h/mL

Question: And the CL [1, 9]?
Answer: 187.2 (15) mL/min

Question: What about the Cmax [1, 9] of the same compound?
Answer: 8.514 (32) ng/mL

Question: What about the Vss [1, 9] of the same compound?
Answer: 85.53 (15) L

Question: What about the “14C_Total(dn) (14C_Total in dpm/radioactivity dose in dpm), geometric mean” value ([2]; i.v. 100 μg 14C (Reference, period 1), urine) of the same compound?
Answer: 0.390

Question: What about the 14C-Total urinary excretion ([2]; i.v. 100 μg 14C, period 1, N = 6) of the same compound?
Answer: 319,000 (19) dpm and 319,000 dpm

Question: And the “Total 14C in urine as percent of administered dose (% 14C_Total)” value ([2]; i.v. administration)?
Answer: 39%

Question: And the 14C-Total urinary excretion ([2]; oral 100 μg 14C, period 2, N = 8)?
Answer: 320,400 (10) dpm and 320,400 dpm

Question: And the “Total 14C in urine as percent of administered dose (% 14C_Total)” value ([2]; oral administration)?
Answer: 44%

Question: For CCOc1ccc(Cc2cc([C@]34OC[C@](CO)(O3)[C@@H](O)[C@H](O)[C@H]4O)ccc2Cl)cc1 [ertugliflozin], which “Dose proportionality in exposure (AUC and Cmax)” value [3] is on record?
Answer: dose proportionality in exposure

Question: And the “Estimated Fa” value [4]?
Answer: ~75%

Question: And the “Estimated Fa” value [5]?
Answer: ~100%

Question: And the “AUCinf(dn), adjusted least squares geometric mean” value ([1]; 15 mg oral unlabeled (Test))?
Answer: 93.16 ng·h/mL/mg

Question: What about the “Time quantifiable in plasma postdose” value ([1]; 15 mg oral unlabeled, HPLC-MS/MS, LLOQ 0.5 ng/mL) of the same compound?
Answer: 72 h

Question: And the t1/2 ([1]; 15 mg oral unlabeled, listed as Unlabeled ertugliflozin)?
Answer: 14.04 ± 2.17 h

Question: And the “AUCinf(dn)” value [1, 10]?
Answer: 93.16 (13) ng·h/mL/mg

Question: And the “Cmax(dn)” value [1, 10]?
Answer: 17.09 (14) ng/mL/mg

Question: And the CL/F ([1]; 15 mg oral unlabeled, geometric mean (geometric %CV))?
Answer: 178.7 mL/min

Question: What about the Permeability classification ([1]; based on F and Fa ∼100%) of the same compound?
Answer: highly permeable

Question: What about the Vd ([1]; human, plasma, iv, 100 ug) of the same compound?
Answer: 85.5 L

Question: What about the clearance ([1]; human, plasma, iv, 100 ug) of the same compound?
Answer: 187 mL/min

Question: What about the half-life ([1]; human, plasma, iv, 100 ug, t1/2, 100 μg i.v. 14C) of the same compound?
Answer: 8.1 h

Question: What about the AUC(0-inf) ([1]; human, plasma, po, 15 mg) of the same compound?
Answer: 1400 ng·h/mL

Question: And the AUC(0-t) ([1]; human, plasma, po, 15 mg)?
Answer: 1380 ng·h/mL

Question: And the Cmax ([1]; human, plasma, po, 15 mg)?
Answer: 256 ng/mL

Question: And the Vd/F ([1]; human, plasma, po, 15 mg)?
Answer: 215 L

Question: What about the half-life ([1]; human, plasma, po, 15 mg, t1/2, 15 mg oral unlabeled) of the same compound?
Answer: 14 h

Question: What about the “Absolute oral bioavailability F: Ratio (Test/Reference) of adjusted means” value ([1]; oral 15 mg vs i.v. 14C 100 μg, fasted, N = 8) of the same compound?
Answer: 105% and 104.73%

Question: And the Solubility classification [6]?
Answer: highly soluble

Question: And the “Solubility of 15 mg in 250 mL aqueous media” value [6]?
Answer: completely soluble

Question: What about the BA/AB ratio (Caco‐2 cells; Caco-2) of the same compound?
Answer: 2.1

Question: What about the Permeability coefficient (Caco‐2 cells; apical (A) to basolateral (B) direction) of the same compound?
Answer: 4.1 ×10⁻⁶ cm/s

Question: What about the Tolerability ([7]; following i.v. and oral administration, healthy men) of the same compound?
Answer: well tolerated

Question: What about the Adverse events ([7]; period 1 (i.v. administration)) of the same compound?
Answer: Three subjects experienced three AEs (back pain and two episodes of headache)

Question: What about the Adverse events ([7]; period 2 (oral administration)) of the same compound?
Answer: one subject experienced one AE (nasal congestion)

Question: What about the “Fraction absorbed Fa: geometric mean ratio (90% CI), mixed-effects model” value ([2]; all available data (N = 8 oral; N = 6 i.v.)) of the same compound?
Answer: 110%

Question: And the Oral absorption ([2]; fasted conditions)?
Answer: complete; also recorded: completely absorbed

Question: What about the “14C_Total(dn) (14C_Total in dpm/radioactivity dose in dpm), geometric mean” value ([2]; oral (Test, period 2), urine 0–96 h) of the same compound?
Answer: 0.432

Question: What about the “Fraction absorbed Fa: ratio (Test/Reference) of geometric means” value ([2]; six subjects with complete urine data for both treatments, fasted) of the same compound?
Answer: 111% and 110.71%

Question: What about the Principal biotransformation pathway ([8]; humans) of the same compound?
Answer: glucuronidation

Question: What about the “Renal excretion of unchanged ertugliflozin” value ([8]; single 25-mg oral 14C dose, healthy male subjects) of the same compound?
Answer: 1.5%

Question: And the “Human fraction of dose absorbed (Fa) from mean urinary 14C recovery” value ([8]; single 25-mg oral 14C dose)?
Answer: at least 50%
